Experimental data from different studies.
Protocols differ between the studies behind these lines.

CC(C)(O)c1ccccc1-c1ccc2[nH]c(/C=C/c3ccc(C(F)(F)F)cc3)nc2c1 — MRT (male human, plasma; oral, 30 mg, single dose, fasted, healthy volunteers): 116 h
CN(CCC(=O)O)C(=O)c1ccc2c(c1)CC[C@@H]1[C@@H]2CC[C@]2(C)C(c3cncc(F)c3)=CC[C@@H]12 — IC50 (UDP-glucuronosyltransferase 1A1 (UGT1A1, Homo sapiens, UniProt P22309); enzyme activity, inhibitor; human, liver microsomes): 4.1 µM
CC(C)=CCC[C@@]1(C)C(CC[C@H]2[C@]3(C)CC[C@H](O)C(C)(C)O[C@H]3CC[C@@]2(C)O)=C(C)CC[C@H]1O — IC50 (KB 3-1; cell growth or viability, MTT; 72 h): > 50 µM
CC(C)Oc1cccc(-c2cnc(N3CCC(C(N)=O)CC3)s2)c1 — concentration (male Swiss mouse, brain; oral, 30 mg/kg, 12 h, single dose): 0 nM
CC1=CC[C@H]2[C@@H]([C@@H]1CC[C@H]1[C@]3(C)CC[C@H](O)C(C)(C)O[C@H]3CC[C@]1(C)O)C(C)(C)CC[C@]2(C)O — IC50 (KB 3-1; cell growth or viability, MTT; 72 h): > 50 µM
CC(C)CN(C[C@@H](O)[C@H](Cc1ccccc1)NC(=O)O[C@H]1CO[C@H]2OCC[C@H]21)S(=O)(=O)c1ccc(N)cc1 — concentration (BALB/c mouse, plasma; intravenous, 25 mg/kg, 1 h): 397 ng/mL
CC(C)(Nc1nc(-c2ccccn2)nc2ccccc12)c1ccccn1 — concentration (female BALB/c mouse, plasma; oral, 50 mg/kg, 4 h): 5060 ng/mL
COc1ccc(S(=O)(=O)ON=C2C=C(C)C(=O)C(C)=C2)cc1 — CC50 (HMEC; cell growth or viability): > 15.5 µM
